Compounds with a hit are over-represented: about 3.5% of the library has one in this group of screens.
RGS4 pot: RGS4 potentiation or activation. HEK293 M3R/inducible RGS4, carbachol calcium flux Fluo4; stronger effect = lower value. B-score at 10 µM. actives 0.92% (n = 310,000). AID 463111;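 active = B-score of the integrated calcium signal more than 4 SD below the library mean, with starting fluorescence not abnormally high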;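 also: negative B-score means reduced calcium response which marks RGS4 activation or potentiation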
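Detection: kinetic calcium fluorescence imaging with Fluo4-AM dye, 2 µM / Material: HEK293 cells with stable M3R and inducible RGS4 / Schedule: recording 10 s baseline at 1 Hz, 100 s post-agonist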
RGS4 block: human RGS4 inhibition; P49798; HEK293 M3R/RGS4 inducible, Fluo-4 calcium flux; stronger effect = higher value; triggered by carbachol at its EC20; B-score at 10 µM; actives 0.45% (n = 310,000);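 active = B-score, a plate-corrected calcium signal, over three deviations above library mean, with baseline fluorescence within five deviations of library mean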;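 also: RGS4 expression induced by doxycycline in cells with stable M3 receptor; B-score is computed from the integrated fluorescence ratio over baseline after carbachol; higher B-score means a larger calcium signal and so more RGS4 inhibition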
Target sequence (P49798 whole entry, looked up): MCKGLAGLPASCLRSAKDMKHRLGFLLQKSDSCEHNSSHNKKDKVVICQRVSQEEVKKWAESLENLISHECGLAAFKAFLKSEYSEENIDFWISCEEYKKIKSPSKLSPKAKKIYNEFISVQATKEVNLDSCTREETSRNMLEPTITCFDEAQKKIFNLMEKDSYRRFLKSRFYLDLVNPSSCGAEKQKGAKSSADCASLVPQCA
MrgX1 antagonist: blocks BAM8-22 activation of human MrgX1 receptor; Q96LB2; MRGX1-HEK293 calcium flux, Fluo-4, BAM8-22 antagonism; stronger effect = lower value; actives 1.3% (n = 310,000); AID 588676; B-score at 10 µM;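 active = calcium-response B-score plate-corrected more than 3 library SD below zero, starting fluorescence within 5 deviations, no agonist response on first addition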;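 also: peak minus trough fluorescence over baseline after final BAM8-22 challenge near maximal dose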
Target sequence (Q96LB2 whole entry, looked up): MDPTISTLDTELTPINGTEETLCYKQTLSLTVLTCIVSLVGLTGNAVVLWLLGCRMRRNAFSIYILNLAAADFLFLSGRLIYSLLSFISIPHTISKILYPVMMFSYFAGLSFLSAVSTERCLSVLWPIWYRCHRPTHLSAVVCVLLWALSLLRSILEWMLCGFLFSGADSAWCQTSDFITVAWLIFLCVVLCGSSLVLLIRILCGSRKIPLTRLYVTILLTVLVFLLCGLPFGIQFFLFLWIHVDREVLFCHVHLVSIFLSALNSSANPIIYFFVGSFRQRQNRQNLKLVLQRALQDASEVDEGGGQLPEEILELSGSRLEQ
MrgX1 allo act: allosterically activates human MrgX1 receptor signaling; Q96LB2; MrgX1-HEK293, Fluo-4 calcium flux, FDSS; stronger effect = higher value; B-score at 10 µM; actives 0.63% (n = 310,000); AID 588675;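 active = plate-corrected calcium response at least 3 library SD above typical, normal starting fluorescence, not activating the receptor alone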;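 also: compound read alongside a low EC10 to EC30 dose of BAM8-22 agonist; peak minus trough fluorescence over baseline measured at the second addition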
MrgX1 ag: agonists of human MrgX1 receptor | Q96LB2 | actives 0.44% (n = 310,000) | B-score at 10 µM | MrgX1-HEK293 cells, Fluo-4 calcium fluorescence, agonist mode; stronger effect = higher value;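 active = calcium response B-score plate-corrected fluorescence ratio at least 3 library SD, with starting fluorescence B-score inside 5 SD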
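Material: MrgX1-expressing HEK293 cells; input: 15,000 cells per well; doses: test compound given as first of three sequential additions; schedule: overnight plating before 1 h dye loading; technique: Fluo-4 NW calcium-flux fluorescence, kinetic read; evaluation: baseline-normalised fluorescence change ratio, B-scored; control set: plate-wise positive and negative controls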
RGS4 block valid: RGS4 inhibitor validation | calcium response, % at 10 µM | HEK293 M3R/RGS4, carbachol calcium Fluo-4 fluorescence; carbachol added at its EC20; 0 = buffer wells, 100 = carbachol control | AID 492999 | actives 65% (n = 1,700) | shares compounds with RGS4 block;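 active = duplicate-averaged calcium response above the buffer-only control mean plus 5 SD of those controls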;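 also: integrated fluorescence ratio F max minus min over baseline F0; higher response in RGS4-induced cells means RGS4 inhibition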
RGS4 uninduced: checks RGS4 inhibitor effects in non-induced HEK293 M3R cells; shares compounds with RGS4 block; activity (percent), % at 10 µM; carbachol calcium Fluo-4; submaximal (EC20) carbachol stimulus; buffer wells 0%, carbachol control wells 100%; actives 20% (n = 1,900); AID 493000; call rule not given here;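 also: RGS4 induction absent so cells express M3R without RGS4; higher means more calcium signal and flags a non-specific hit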
RGS4 inh ctr2: second counter-screen for RGS4 inhibitors: non-induced cells without carbachol. shares compounds with RGS4 block. HEK293 M3R/RGS4 non-induced, Fluo-4 calcium, no carbachol; normalised: buffer wells 0%, carbachol wells 100%. calcium response (agonist-mode artifact), % at 10 µM. actives 22% (n = 1,900). AID 493001;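 active = duplicate-averaged calcium rise in uninduced cells above buffer wells' mean plus 5 SD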
* = called active by the depositor; i = inactive; nt = no result shown.

SMILES	RGS4 pot	RGS4 block	MrgX1 antagonist	MrgX1 allo act	MrgX1 ag	RGS4 block valid	RGS4 uninduced	RGS4 inh ctr2
COC(CN(C)C(=O)C1CCCN(S(=O)(=O)c2ccc3c(c2)oc(=O)n3C)C1)OC (stereo not given)	i	i	i	i	i	nt	nt	nt
Cc1ccc(Cc2cc(-c3ccc(C)cc3)n[nH]c2=O)cc1	i	i	i	i	i	nt	i	i
O=C(Nc1ccc(F)cc1)c1ccc(Br)c(S(=O)(=O)N2CCOCC2)c1	i	i	i	i	i	nt	nt	nt
COC(=O)C1=C(CS(=O)(=O)c2ccc(Cl)cc2)NC(=O)NC1c1ccc(O)c(OC)c1 (stereo not given)	i	i	i	i	i	i	i	i
CO/C=C\C=C/c1nnn(-c2ccc(Cl)cc2)n1	i	7.5*	i	i	i	i	i	8.0%*
O=C(CSc1ccc(F)cc1)Nc1ccccc1N1CCOCC1	i	i	i	i	i	nt	nt	nt
Cc1ccc(Nc2nc(N)nc(CN3CCN(Cc4ccc5c(c4)OCO5)CC3)n2)cc1	i	i	i	i	i	i	i	i
CCCCN(CCCC)c1nc(OC)nc(-n2nnc(C(C)=O)c2C)n1	i	i	i	i	i	nt	nt	nt
COc1ccc(/C=C2\SC(=S)N(CCC(=O)Nc3ccccc3C(=O)O)C2=O)cc1	i	i	i	i	i	nt	nt	nt
CC1=NOC(=O)/C1=C/c1ccc(O)c(Br)c1	i	9.1*	i	i	38*	30%*	i	68%*
COc1ccc(N(C(=O)c2ccco2)C(C(=O)NC2CCCC2)c2ccc(N3CCOCC3)cc2)c(OC)c1 (stereo not given)	i	i	i	i	i	nt	nt	nt
CC(C)CC(=O)/C(=C\c1ccc(Cl)cc1Cl)n1cncn1	i	6.8*	nt	nt	nt	16%*	i	20%*
Cc1ccccc1S(=O)(=O)Cc1ccc(C(=O)NC2CC2)o1	i	i	i	i	i	nt	nt	nt
CC(C)c1cc(C(=O)N2CCCC(CCC(=O)NCc3ccccc3F)C2)n(C)n1 (stereo not given)	i	i	i	i	i	nt	nt	nt
O=C(c1cc(-c2ccccc2)n[nH]1)N1CCc2c([nH]c3ccccc23)C1c1ccccn1 (stereo not given)	i	7.3*	i	i	i	27%*	30%*	i
Cc1ccnc(SCc2cc(=O)c(OC(=O)c3ccc(Cl)c([N+](=O)[O-])c3)co2)n1	i	i	i	i	i	nt	nt	nt
O=C(Nc1ccncc1)c1ccc2ncsc2c1	i	i	i	i	i	nt	nt	nt
CCOP(=O)(OCC)/C(C#N)=C/c1ccc([N+](=O)[O-])cc1	i	7.4*	i	i	i	14%*	i	i
COc1ccc(-c2cc(C3CC3)nc(SCC(=O)c3cccs3)c2C#N)cc1	i	i	i	i	i	nt	nt	nt
O=C(OCCN1CCOCC1)c1ccc2c(c1)OCCO2	i	i	i	i	i	nt	nt	nt
CSc1ccccc1C(=O)N1CCC(n2nccc2NC(=O)C(C)(C)C)CC1	i	i	i	i	i	nt	nt	nt
CC1CCCCN1Cc1c(O)ccc2c(=O)c(-c3nc4ccccc4s3)c(N)oc12 (stereo not given)	i	12*	i	i	i	10%*	i	i
CCSc1n[nH]c2nc3c(c(=O)n12)C1(CCCCC1)Cc1ccccc1-3	i	i	i	i	i	nt	i	i
COc1ccc(F)cc1S(=O)(=O)NCc1ccccc1	i	i	i	i	i	nt	nt	nt
Cc1ccc(Nc2nc(N)nc(CN3CCN(c4ccccc4)CC3)n2)cc1Cl	i	6.6*	i	i	i	14%*	i	i
SMILES	RGS4 pot	RGS4 block	MrgX1 antagonist	MrgX1 allo act	MrgX1 ag	RGS4 block valid	RGS4 uninduced	RGS4 inh ctr2
CCc1sc(C(C2C(=O)CC(C)(C)CC2=O)C2C(=O)CC(C)(C)CC2=O)cc1[N+](=O)[O-]	i	30*	i	i	52*	30%*	i	121%*
CCN1C(=O)c2ccc(C(=O)NCc3ccco3)cc2C1=O	i	i	i	i	i	nt	nt	nt
COCC(=O)Nc1cc(C(=O)Nc2cccc(C)c2C)ccc1Cl	i	i	i	i	i	nt	nt	nt
COc1ccc(CNC(=O)[C@@H](NC(=O)C2CCN(C(=O)[C@@H](N)Cc3ccccc3)CC2)C(C)C)cc1	i	i	i	i	i	nt	nt	nt
c1ccc(C(c2ccccc2)c2noc(CN3CCN(C4CCCC4)CC3)n2)cc1	i	i	i	i	i	nt	nt	nt
CCCN(C(=O)Cc1c(C(=O)O)n(C)c2ccccc12)c1cccc(C)c1	i	6.2*	i	i	i	12%*	68%*	12%*
CCn1c(=O)c2c(n3c(=S)[nH]nc13)-c1ccccc1CC21CCCCC1	i	8.3*	i	i	i	46%*	57%*	i
S=C(Nc1ccccc1)Nc1nc2ccccc2n1CCOc1ccc(Br)cc1	i	5*	i	i	i	10%*	i	i
O=Nc1c(O)n(Cc2cccc(Cl)c2)c2ccccc12	i	6.4*	i	i	i	16%*	37%*	i
COc1cc(CNCCSc2nnnn2C)cc(Br)c1OCc1ccccc1F	i	i	i	i	i	nt	nt	nt
Cc1cc(C)c2nc(SCC(=O)NNC(=O)c3ccco3)c(C)cc2c1	i	i	i	i	i	nt	nt	nt
CC(C)(C)c1cc(N2CCOCC2)n2ncc(-c3ccc(Cl)cc3)c2n1	i	11*	i	i	i	27%*	47%*	i
COC(=O)/C=C/S(=O)(=O)c1ccc(NC(C)=O)cc1	i	6*	i	i	i	54%*	38%*	13%*
Oc1c(Br)cc(Cl)cc1C=Nc1ccccc1Br	i	i	i	i	i	nt	nt	nt
CC(=O)Nc1nnc(CCN2CCCCC2)s1	i	i	i	i	i	nt	nt	nt
COc1ccc2c(c1)sc(N)[n+]2Cc1cc(C)cc2cccnc12	i	i	i	i	i	nt	nt	nt
c1ccc(CSc2nnc(Cc3ccccc3)o2)cc1	i	i	i	i	i	nt	nt	nt
